What all share (type): functional
One assay deals with Staphylococcus aureus. As to the kind of experiment: Antibacterial activity against Staphylococcus aureus ATCC 25923. An outline of the steps: (§1)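 Twofold serial dilution method; reference laboratory ATCC strains used as test organisms: S. aureus 25923, E. coli 25922, S. pneumoniae 49619, H. influenzae 49247.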
The test system of another assay is Escherichia coli. As to the kind of experiment: Antibacterial activity against Escherichia coli ATCC 25922. In outline:
as §1

In another assay the test system is Streptococcus pneumoniae. Put plainly: Antibacterial activity against Streptococcus pneumoniae ATCC 49619. In outline: as §1
Another assay deals with Haemophilus influenzae. As to the kind of experiment: Antibacterial activity against Haemophilus influenzae ATCC 49247. In outline: as §1

Converted amounts (≈) assume the structure as drawn.

Take `C[C@@H]1O[C@@H](Oc2ccc(O)cc2[C@@H]2CC(=O)c3c(O)cc(O)cc3O2)[C@H](O)[C@H](O[C@@H]2O[C@H](CO)[C@@H](O)[C@H](O)[C@H]2O)[C@H]1O`: the MIC was determined as 128 µg/mL (≈ 215 µM) in the assay with Staphylococcus aureus, 64 µg/mL (≈ 107 µM) against Escherichia coli, 32 µg/mL (≈ 53.6 µM) in the assay with Streptococcus pneumoniae and 32 µg/mL (≈ 53.6 µM) in the assay with Haemophilus influenzae.

In the case of `CC(=O)OC[C@H]1O[C@@H](O[C@@H]2[C@@H](O)[C@H](C)O[C@@H](Oc3ccc(O)cc3[C@@H]3CC(=O)c4c(O)cc(O)cc4O3)[C@@H]2OC(C)=O)[C@H](O)[C@@H](O)[C@@H]1O`, the MIC against Staphylococcus aureus was 128 µg/mL (≈ 188 µM); in the assay with Escherichia coli, 64 µg/mL (≈ 94 µM); with Streptococcus pneumoniae, 32 µg/mL (≈ 47 µM); against Haemophilus influenzae, 32 µg/mL (≈ 47 µM).

For `CC(=O)OC[C@H]1O[C@@H](O[C@@H]2[C@@H](O)[C@H](C)O[C@@H](Oc3ccc(O)cc3[C@@H]3CC(=O)c4c(O)cc(O)cc4O3)[C@@H]2OC(C)=O)[C@H](O)[C@@H](OC(C)=O)[C@@H]1OC(C)=O`, the MIC against Staphylococcus aureus came out at 128 µg/mL (≈ 167 µM); against Escherichia coli, 64 µg/mL (≈ 83.7 µM); in the assay on Streptococcus pneumoniae it was 32 µg/mL (≈ 41.8 µM); in the assay with Haemophilus influenzae, 32 µg/mL (≈ 41.8 µM).

Take `CC[C@H]1OC(=O)[C@H](C)[C@@H](O[C@H]2C[C@@](C)(OC)[C@@H](O)[C@H](C)O2)[C@H](C)[C@@H](O[C@@H]2O[C@H](C)C[C@H](N(C)C)[C@H]2O)[C@](C)(O)C[C@@H](C)C(=O)[C@H](C)[C@@H](O)[C@]1(C)O` [ERYTHROMYCIN]: the MIC with Staphylococcus aureus turned out to be 0.25 µg/mL (≈ 0.341 µM); in the assay with Escherichia coli it was 0.25 µg/mL (≈ 0.341 µM); against Streptococcus pneumoniae, 64 µg/mL (≈ 87.2 µM); against Haemophilus influenzae, 64 µg/mL (≈ 87.2 µM).

On to `CC(=O)OC[C@H]1O[C@@H](O[C@@H]2[C@@H](O)[C@H](C)O[C@@H](Oc3ccc(O)cc3[C@@H]3CC(=O)c4c(O)cc(O)cc4O3)[C@@H]2OC(C)=O)[C@H](O)[C@@H](O)[C@@H]1OC(C)=O`, for which the MIC came out at 128 µg/mL (≈ 177 µM) in the assay with Staphylococcus aureus, 64 µg/mL (≈ 88.6 µM) against Escherichia coli, 32 µg/mL (≈ 44.3 µM) with Streptococcus pneumoniae and 32 µg/mL (≈ 44.3 µM) with Haemophilus influenzae.

Take `CC(=O)O[C@H]1[C@H](Oc2ccc(O)cc2[C@@H]2CC(=O)c3c(O)cc(O)cc3O2)O[C@@H](C)[C@H](O)[C@H]1O[C@@H]1O[C@H](CO)[C@@H](O)[C@H](O)[C@H]1O`: the MIC in the assay with Staphylococcus aureus stood at 128 µg/mL (≈ 200 µM); with Escherichia coli, 64 µg/mL (≈ 100 µM); against Streptococcus pneumoniae, 32 µg/mL (≈ 50.1 µM); in the assay with Haemophilus influenzae it was 32 µg/mL (≈ 50.1 µM).

Regarding `CC(=O)OC[C@H]1O[C@@H](O[C@@H]2[C@@H](O)[C@H](C)O[C@@H](Oc3ccc(O)cc3[C@@H]3CC(=O)c4c(O)cc(O)cc4O3)[C@@H]2OC(C)=O)[C@H](OC(C)=O)[C@@H](O)[C@@H]1O`, the MIC against Staphylococcus aureus was 128 µg/mL (≈ 177 µM); against Escherichia coli, 64 µg/mL (≈ 88.6 µM); with Streptococcus pneumoniae it was 32 µg/mL (≈ 44.3 µM); in the assay with Haemophilus influenzae it was 32 µg/mL (≈ 44.3 µM).

Regarding `CC[C@H]1OC(=O)[C@H](C)[C@@H](O[C@H]2C[C@@](C)(OC)[C@@H](O)[C@H](C)O2)[C@H](C)[C@@H](O[C@@H]2O[C@H](C)C[C@H](N(C)C)[C@H]2O)[C@](C)(O)C[C@@H](C)CN(C)[C@H](C)[C@@H](O)[C@]1(C)O` [AZITHROMYCIN], the MIC is 0.5 µg/mL (≈ 0.668 µM) in the assay on Staphylococcus aureus, 0.5 µg/mL (≈ 0.668 µM) in the assay on Escherichia coli, 4 µg/mL (≈ 5.34 µM) against Streptococcus pneumoniae and 8 µg/mL (≈ 10.7 µM) against Haemophilus influenzae.

Regarding `CC(=O)OC[C@H]1O[C@@H](O[C@@H]2[C@@H](O)[C@H](C)O[C@@H](Oc3ccc(O)cc3[C@@H]3CC(=O)c4c(O)cc(O)cc4O3)[C@@H]2OC(C)=O)[C@H](O)[C@@H](OC(C)=O)[C@@H]1O`, the MIC turned out to be 128 µg/mL (≈ 177 µM) against Staphylococcus aureus, 64 µg/mL (≈ 88.6 µM) in the assay with Escherichia coli, 32 µg/mL (≈ 44.3 µM) in the assay on Streptococcus pneumoniae and 32 µg/mL (≈ 44.3 µM) against Haemophilus influenzae.

Source of the values: ChEMBL document CHEMBL1158114, “Acetylated flavanone glycosides from the rhizomes of Cyclosorus acuminatus” (2006).
